Laboratory results taken from ChEMBL document CHEMBL2176913, “Haloarene derivatives of carbamazepine with reduced bioactivation liabilities: 2-monohalo and 2,8-dihalo derivatives” (J Med Chem, 2012).

Legend:
[1] = test system: Hepatocyte; test: Drug metabolism in Wistar rat hepatocytes assessed as ratio of O-sulfonate I metabolite level to parent compound level at 50 uM incubated for 6 hrs by HPLC and LC-MS/Ms method; format: ADME, cell-based
Method in brief: (§1)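 Hepatocytes freshly isolated from male rat liver by two-step collagenase perfusion; only cells with ≥80% viability (trypan blue) were used. Cells at 2 × 10^6 cells/mL were shaken at 37 °C for 6 h with substrate at 50 μM, added in methanol (1% final volume). Reactions were stopped with acetonitrile. Metabolites were identified against authentic standards and by ESI LC–MS. Ratios are metabolite:parent compound.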

[2] = test system: Hepatocyte; test: Drug metabolism in Wistar rat hepatocytes assessed as ratio of O-sulfonate II metabolite level to parent compound level at 50 uM incubated for 6 hrs by HPLC and LC-MS/Ms method; format: ADME, cell-based; method in brief: as §1
[3] = Drug metabolism in human liver microsomes assessed as compound turnover at 50 uM incubated for 60 mins by HPLC and LC-MS/Ms method; format: ADME, Microsome; conditions: read-out: Drug metabolism
Method in brief: (§2)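 Pooled human liver microsomes (150 donors, both sexes), 1 mg/mL protein, with substrate at 50 μM and NADPH at 1 mM. Incubated in 0.1 M potassium phosphate, pH 7.4, for 60 min at 37 °C; controls lacked NADPH. The reaction was stopped with ice-cold acetonitrile, and the supernatant was dried, reconstituted in methanol/water and analysed by HPLC-UV and ESI LC–MS (4000 Qtrap).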

[4] = test system: Liver microsomes; test: Stability in human liver microsomes assessed as dioxygenated metabolite formation at 50 uM incubated for 60 mins by HPLC and LC-MS/Ms method; format: ADME, Microsome; conditions: 1 h; method in brief: as §2
[5] = test system: Hepatocyte; test: Drug metabolism in Wistar rat hepatocytes assessed as ratio of 10,11-epoxide metabolite level to parent compound level at 50 uM incubated for 6 hrs by HPLC and LC-MS/Ms method; format: ADME, cell-based; method in brief: as §1
[6] = test system: Hepatocyte; test: Drug metabolism in Wistar rat hepatocytes assessed as GSH adduct formation at 50 uM incubated for 6 hrs by HPLC and LC-MS/Ms method; format: ADME, cell-based; method in brief: as §1
[7] = test system: Liver microsomes; test: Drug metabolism in human liver microsomes assessed as 10,11 epoxidation level at 50 uM incubated for 60 mins by HPLC and LC-MS/Ms method; format: ADME, Microsome; conditions: 1 h; method in brief: as §2
[8] = test system: Hepatocyte; test: Stability in Wistar rat hepatocytes assessed as 10,11-epoxide N-glucuronide metabolite formation at 1 mM incubated for 6 hrs by HPLC and LC-MS/Ms method; format: ADME, cell-based; conditions: 1000 µM
Method in brief: (§3)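 Male rat hepatocytes were isolated by collagenase perfusion (≥80% viable) and suspended at 2 × 10^6 cells/mL. They were incubated 6 h at 37 °C with substrate at typically 50–1000 μM, added in methanol (1% final volume); one analogue was tested only at 50 and 200 μM, added in acetonitrile. The reaction was stopped with acetonitrile, and the supernatant was concentrated and analysed by HPLC-UV and ESI LC–MS.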

[9] = test system: Hepatocyte; test: Drug metabolism in Wistar rat hepatocytes assessed as ratio of epoxide N-glucuronide metabolite level to parent compound level at 50 uM incubated for 6 hrs by HPLC and LC-MS/Ms method; format: ADME, cell-based; method in brief: as §1
[10] = test system: Liver microsomes; test: Stability in human liver microsomes assessed as diol formation at 50 uM incubated for 60 mins by HPLC and LC-MS/Ms method; format: ADME, Microsome; conditions: 1 h; method in brief: as §2
[11] = test system: Hepatocyte; test: Stability in Wistar rat hepatocytes assessed as metabolite formation at >200 uM incubated for 6 hrs by HPLC and LC-MS/Ms method; format: ADME, cell-based; method in brief: as §3
[12] = test system: Hepatocyte; test: Drug metabolism in Wistar rat hepatocytes assessed as ratio of N-glucuronide metabolite level to parent compound level at 50 uM incubated for 6 hrs by HPLC and LC-MS/Ms method; format: ADME, cell-based; method in brief: as §1
[13] = test system: Hepatocyte; test: Stability in Wistar rat hepatocytes assessed as 10,11-epoxide N-glucuronide metabolite formation at 100 uM incubated for 6 hrs by HPLC and LC-MS/Ms method; format: ADME, cell-based; method in brief: as §3
[14] = test system: Hepatocyte; test: Stability in Wistar rat hepatocytes assessed as 10,11-epoxide N-glucuronide metabolite formation at 500 uM incubated for 6 hrs by HPLC and LC-MS/Ms method; format: ADME, cell-based; method in brief: as §3
[15] = test system: Liver microsomes; test: Stability in human liver microsomes assessed as oxidative defluorination at 50 uM incubated for 60 mins by HPLC and LC-MS/Ms method; format: ADME, Microsome; conditions: 1 h; method in brief: as §2
[16] = test system: Hepatocyte; test: Stability in Wistar rat hepatocytes assessed as 10,11-epoxide N-glucuronide metabolite formation at 200 uM incubated for 6 hrs by HPLC and LC-MS/Ms method; format: ADME, cell-based; method in brief: as §3

Structure (SMILES) | Stability [1] | Stability [2] | metabolised at 1 h, 50 µM [3] | Stability [4] | Ratio [5] | Drug metabolism [6] | Ratio [1] | Drug metabolism [7] | Ratio [2] | Stability [8] | Ratio [9] | Stability [10] | Stability [11] | Ratio [12] | Stability [13] | Stability [14] | Stability [15] | Stability [16]
NC(=O)N1c2ccccc2C=Cc2ccccc21 [CARBAMAZEPINE] | – | – | 1% | Stable | 0.52 | Active | 0.08 | Active | 0.32 | Stable | 0.24 | Stable | Stable | 0.63 | – | – | – | –
NC(=O)N1c2ccc(Br)cc2C=Cc2cc(Br)ccc21 | Stable | Stable | – | – | 0.19 | – | – | – | – | – | – | – | Stable | 0.27 | Stable | – | – | –
NC(=O)N1c2ccc(F)cc2C=Cc2cc(F)ccc21 | Stable | Stable | 1% | Stable | 0.07 | – | – | Active | – | – | 0.02 | Stable | Stable | 0.18 | – | Stable | Stable | –

The next lines start with the values.

Stability [1] | Stability [2] | metabolised at 1 h, 50 µM [3] | Stability [4] | Ratio [5] | Drug metabolism [6] | Ratio [1] | Drug metabolism [7] | Ratio [2] | Stability [8] | Ratio [9] | Stability [10] | Stability [11] | Ratio [12] | Stability [13] | Stability [14] | Stability [15] | Stability [16] | Structure (SMILES)
Stable | Stable | – | – | – | – | – | – | – | – | – | – | – | – | – | – | – | – | NC(=O)N1c2ccccc2C=Cc2cc(Br)ccc21
Stable | – | – | – | 0.28 | – | – | – | 0.41 | – | 0.15 | – | Stable | 0.784 | – | – | – | Stable | NC(=O)N1c2ccccc2C=Cc2cc(F)ccc21
Stable | Stable | – | – | 0.14 | – | – | – | – | – | 0.21 | – | Stable | 0.22 | – | – | – | Stable | NC(=O)N1c2ccc(Cl)cc2C=Cc2cc(Cl)ccc21
Stable | Stable | – | – | 0.21 | – | – | – | – | – | 0.11 | – | Stable | 2.04 | – | Stable | – | – | NC(=O)N1c2ccccc2C=Cc2cc(Cl)ccc21
